Measurements reported in publication PMC10249145 (Cardiovascular & hematological agents in medicinal chemistry, 2023).
One block for each compound: values may come before it.

Tests used:
FXIa [1] = experiment: Inhibition of FXIa, chromogenic substrate hydrolysis assay; assay type: biochemical, human; conditions: ratio of IC50 values
Summary of the method: (§1)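 Human FXIa activity was measured with chromogenic substrate S-2366 in pH 7.4 Tris-HCl with NaCl, 2.5 mM CaCl2, 0.1% PEG8000 and 0.02% Tween80. Residual activity was measured at several test compound concentrations, and a logistic fit gave IC50, efficacy and Hill slope.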

FXIa [2] = target: FXIa (Homo sapiens, UniProt P03951); experiment: as above; assay type: biochemical
Summary of the method: as §1

FXa [3] = target: FXa (Homo sapiens, UniProt P00742, DEL180-234); experiment: Inhibition of FXa, chromogenic substrate hydrolysis assay; assay type: biochemical
Summary of the method: (§2)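 In-well FXa was about 1.09 nM with Spectrozyme FXa at 125 μM (from KM), in pH 7.4 Tris-HCl containing NaCl, 2.5 mM CaCl2, 0.1% PEG8000 and 0.02% Tween80. Several test compound concentrations were used; residual activity was fitted with a logistic equation for IC50 where inhibition was concentration-dependent.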

FXa [4] = experiment: as above; assay type: biochemical, human; conditions: ratio of IC50 values
Summary of the method: as §2

human plasma kallikrein [5] = target: human plasma kallikrein (Homo sapiens, UniProt P03952); experiment: Inhibition of plasma kallikrein, chromogenic substrate hydrolysis assay; assay type: biochemical
Summary of the method: (§3)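 Human plasma kallikrein was used at about 3 nM with Spectrozyme PK at 100 μM (in-well, set from KM), in pH 7.4 Tris-HCl with NaCl, CaCl2, PEG8000 and Tween80. Residual activity was measured at several test compound concentrations; IC50 was fitted by logistic equation where inhibition was concentration-dependent.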

human plasma kallikrein [6] = experiment: as above; assay type: biochemical; conditions: ratio of IC50 values
Summary of the method: as §3

human plasmin [7] = experiment: Inhibition of plasmin, chromogenic substrate hydrolysis assay; assay type: biochemical; conditions: ratio of IC50 values
Summary of the method: (§4)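 Human plasmin at about 20 nM with Spectrozyme PL at 50 μM in-well (set from KM), in pH 7.4 Tris-HCl with NaCl, 2.5 mM CaCl2, 0.1% PEG8000 and 0.02% Tween80. Residual activity was measured at several test compound concentrations, and a logistic fit gave IC50, efficacy and Hill slope.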

human plasmin [8] = target: human plasmin (Homo sapiens, UniProt P00747); experiment: as above; assay type: biochemical
Summary of the method: as §4

human FXIIa [9] = target: T1, human FXIIa (Homo sapiens, UniProt P00748); experiment: Direct inhibition of human FXIIa, chromogenic substrate hydrolysis assay; assay type: biochemical; conditions: for HS (Hill slope) / DeltaY (efficacy of inhibition): human FXIIa, pH 7.4, 37 °C, ± 1 S.E.; for decrease in the inhibition potency: FXIIa IC50 relative to inhibitor 1
T1 sequence (P00748 20-615): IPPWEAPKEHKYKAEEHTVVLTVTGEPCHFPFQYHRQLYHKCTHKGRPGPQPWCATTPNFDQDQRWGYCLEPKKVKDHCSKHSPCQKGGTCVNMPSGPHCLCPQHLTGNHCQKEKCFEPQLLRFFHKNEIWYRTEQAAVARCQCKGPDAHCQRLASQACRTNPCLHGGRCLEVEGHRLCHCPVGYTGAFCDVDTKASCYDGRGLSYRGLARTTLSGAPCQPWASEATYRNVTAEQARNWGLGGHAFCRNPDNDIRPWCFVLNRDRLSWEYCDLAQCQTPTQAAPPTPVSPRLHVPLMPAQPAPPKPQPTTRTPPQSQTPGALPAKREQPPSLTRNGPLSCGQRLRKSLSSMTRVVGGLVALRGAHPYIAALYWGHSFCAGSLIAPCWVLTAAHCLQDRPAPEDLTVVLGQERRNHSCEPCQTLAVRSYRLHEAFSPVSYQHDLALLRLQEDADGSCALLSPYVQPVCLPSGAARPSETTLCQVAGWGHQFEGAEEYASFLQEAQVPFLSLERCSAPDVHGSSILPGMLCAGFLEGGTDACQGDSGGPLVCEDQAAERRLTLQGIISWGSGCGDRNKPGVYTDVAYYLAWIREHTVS
Summary of the method: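 Human FXIIa (stock 200 nM) was preincubated for 5 min with test compound or vehicle in Tris-HCl pH 7.4 with NaCl, 2.5 mM CaCl2, 0.1% PEG8000 and 0.02% Tween80 at 37 °C. Spectrozyme FXIIa (stock 5 mM) was then added. Twelve in-well concentrations (500–0.0025 μM) were tested. Residual activity was taken from the initial A405 rate, and a logistic fit gave IC50, efficacy and Hill slope (±1 S.E.).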

human plasma [10] = experiment: Prothrombin time; assay type: biochemical; conditions: normal human plasma; highest concentration tested about 980 μM
Summary of the method: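 Thromboplastin-D was reconstituted in distilled water and warmed to 37 °C. Citrated pooled normal human plasma was incubated with test compound (solutions of 0–983 μM as added) for 30 s at 37 °C. Clotting was started by adding the prewarmed thromboplastin-D and the clotting time was read on a fibrometer. The concentration giving a 1.5-fold increase in PT was derived. Values are means of three experiments.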

human plasma [11] = experiment: Activated partial thromboplastin time; assay type: biochemical; conditions: normal human plasma, ellagic acid APTT reagent
Summary of the method: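 Citrated pooled normal human plasma was mixed with test compound (solutions of 0–983 μM as added) and prewarmed ellagic acid APTT reagent (0.2%). After 4 min at 37 °C, clotting was started with prewarmed 25 mM CaCl2 and the clotting time was read on a fibrometer. The concentration giving a 1.5-fold increase in APTT was derived. Values are means of three experiments.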

FVIIa/tissue factor [12] = experiment: Inhibition of FVIIa/tissue factor, chromogenic substrate hydrolysis assay; assay type: biochemical, human; conditions: ratio of IC50 values
Summary of the method: (§5)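 FVIIa/tissue factor: enzyme about 8 nM with Spectrozyme VIIa at 1000 μM in-well, chosen from KM. Buffer was pH 7.4 Tris-HCl with NaCl, 2.5 mM CaCl2, 0.1% PEG8000 and 0.02% Tween80. Residual chromogenic activity was measured at several test compound concentrations, and a logistic fit gave IC50 where inhibition was concentration-dependent.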

FVIIa/tissue factor [13] = target: T2, FVIIa/tissue factor (Homo sapiens, UniProt P08709); experiment: as above; assay type: biochemical
T2 sequence (P08709 61-466): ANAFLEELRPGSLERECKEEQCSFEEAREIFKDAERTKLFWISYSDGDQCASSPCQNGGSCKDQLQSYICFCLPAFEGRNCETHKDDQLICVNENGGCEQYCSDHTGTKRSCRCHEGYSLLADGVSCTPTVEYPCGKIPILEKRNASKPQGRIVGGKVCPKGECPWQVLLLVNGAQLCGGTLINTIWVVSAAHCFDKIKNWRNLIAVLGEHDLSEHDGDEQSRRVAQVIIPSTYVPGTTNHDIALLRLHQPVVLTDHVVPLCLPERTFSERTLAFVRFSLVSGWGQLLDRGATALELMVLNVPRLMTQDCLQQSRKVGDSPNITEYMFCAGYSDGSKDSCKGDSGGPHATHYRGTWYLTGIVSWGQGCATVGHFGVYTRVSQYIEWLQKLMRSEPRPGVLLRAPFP
Summary of the method: as §5

thrombin [14] = experiment: Inhibition of thrombin, chromogenic substrate hydrolysis assay; assay type: biochemical, human; conditions: ratio of IC50 values
Summary of the method: (§6)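 Thrombin at about 6 nM with Spectrozyme TH at 50 μM (in-well), in pH 7.4 Tris-HCl buffer with NaCl, CaCl2, PEG8000 and Tween80. Substrate level was set from its KM. Residual activity was measured across several test compound concentrations, and a logistic fit of concentration-dependent inhibition gave IC50, efficacy and Hill slope.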

thrombin [15] = target: thrombin (Homo sapiens, UniProt P00734); experiment: as above; assay type: biochemical
Summary of the method: as §6

FIXa [16] = experiment: Inhibition of FIXa, chromogenic substrate hydrolysis assay; assay type: biochemical, human; conditions: ratio of IC50 values
Summary of the method: (§7)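 FIXa assay: about 89 nM enzyme and 850 μM Spectrozyme FIXa (in-well, level set from KM), in pH 7.4 Tris-HCl with NaCl, CaCl2, PEG8000 and Tween80. Residual activity was measured at several test compound concentrations and fitted with a logistic equation for IC50 where inhibition was concentration-dependent.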

FIXa [17] = target: FIXa (Homo sapiens, UniProt P00740, DEL192-226); experiment: as above; assay type: biochemical
Summary of the method: as §7

bovine trypsin = target: T3, bovine trypsin (Bos taurus, UniProt P00760); experiment: Inhibition of trypsin, chromogenic substrate hydrolysis assay; assay type: biochemical
T3 sequence (P00760 24-246): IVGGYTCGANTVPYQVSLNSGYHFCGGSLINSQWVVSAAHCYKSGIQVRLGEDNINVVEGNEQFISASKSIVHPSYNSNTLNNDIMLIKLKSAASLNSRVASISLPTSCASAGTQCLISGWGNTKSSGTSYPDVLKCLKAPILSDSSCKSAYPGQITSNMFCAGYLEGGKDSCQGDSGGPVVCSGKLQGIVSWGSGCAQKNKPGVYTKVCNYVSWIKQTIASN
Summary of the method: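 Bovine trypsin at 500 ng/mL with S-2222 at 650 μM in-well (substrate level from KM), in pH 7.4 Tris-HCl containing NaCl, CaCl2, PEG8000 and Tween80. Residual activity was measured at several test compound concentrations, with logistic fitting for IC50 where inhibition was concentration-dependent.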

human FXIIa [18] = target: T1, human FXIIa; experiment: Affinity to human FXIIa by intrinsic tryptophan fluorescence spectroscopy; assay type: binding
Summary of the method: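 Test compound (100 μM) was titrated into human FXIIa (350 nM) in 50 mM Tris-HCl pH 7.4 with 150 mM NaCl and 0.1% PEG8000 at 37 °C. Intrinsic tryptophan fluorescence was read at λem 348 nm (λex 280 nm). The fluorescence change was fitted to a quadratic equilibrium binding equation to give Kd.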

human FXIIa [19] = target: T1, human FXIIa; experiment: Inhibition of FXIIa-mediated activation of FXI to FXIa; assay type: biochemical
Summary of the method: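 Zymogen FXI (4 μM as added), human FXIIa (200 nM as added) and test compound (1000–0.32 μM as added) were combined in Tris-HCl pH 7.4 at 37 °C. After 5 min, S-2366 (stock 6.9 mM) was added. The FXIa generated was measured as the initial A405 rate. A logistic fit of relative residual activity gave IC50 and efficacy.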

bovine α-chymotrypsin [20] = experiment: Inhibition of chymotrypsin, chromogenic substrate hydrolysis assay; assay type: biochemical; conditions: ratio of IC50 values
Summary of the method: (§8)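 Bovine α-chymotrypsin at 500 ng/mL with N-succinyl-Ala-Ala-Pro-Phe-p-nitroanilide at 910 μM in-well (from KM), in pH 7.4 Tris-HCl with NaCl, CaCl2, PEG8000 and Tween80. Residual activity was measured over several test compound concentrations, with logistic fitting for IC50 where inhibition was concentration-dependent.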

bovine α-chymotrypsin [21] = target: bovine α-chymotrypsin (Bos taurus, UniProt P00766, DEL14-15/DEL147-148); experiment: as above; assay type: biochemical
Summary of the method: as §8

human plasma [22] = conditions: normal human plasma, positive controls; cited from earlier work
human plasma [23] = conditions: normal human plasma, positive controls; cited from earlier work; remark: listed apart in the source

FXIa (Homo sapiens, UniProt P03951), sequence (P03951 19-625): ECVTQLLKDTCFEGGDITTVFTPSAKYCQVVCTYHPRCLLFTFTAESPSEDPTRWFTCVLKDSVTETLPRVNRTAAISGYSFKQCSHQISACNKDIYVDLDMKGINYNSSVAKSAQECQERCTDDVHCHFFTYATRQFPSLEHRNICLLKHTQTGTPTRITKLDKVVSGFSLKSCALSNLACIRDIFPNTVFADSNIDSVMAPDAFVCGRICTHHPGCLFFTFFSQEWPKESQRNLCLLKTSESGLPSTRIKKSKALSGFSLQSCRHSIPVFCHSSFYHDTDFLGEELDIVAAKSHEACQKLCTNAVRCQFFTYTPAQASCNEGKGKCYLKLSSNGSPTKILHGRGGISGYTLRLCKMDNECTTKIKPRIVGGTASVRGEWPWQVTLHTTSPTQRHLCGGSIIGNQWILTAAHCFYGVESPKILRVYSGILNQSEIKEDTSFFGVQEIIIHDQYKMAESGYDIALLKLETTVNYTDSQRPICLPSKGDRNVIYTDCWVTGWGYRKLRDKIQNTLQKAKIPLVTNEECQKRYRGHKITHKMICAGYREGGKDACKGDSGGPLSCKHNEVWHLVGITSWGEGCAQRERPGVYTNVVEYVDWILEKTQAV
human plasmin (Homo sapiens, UniProt P00747), sequence (P00747 97-810): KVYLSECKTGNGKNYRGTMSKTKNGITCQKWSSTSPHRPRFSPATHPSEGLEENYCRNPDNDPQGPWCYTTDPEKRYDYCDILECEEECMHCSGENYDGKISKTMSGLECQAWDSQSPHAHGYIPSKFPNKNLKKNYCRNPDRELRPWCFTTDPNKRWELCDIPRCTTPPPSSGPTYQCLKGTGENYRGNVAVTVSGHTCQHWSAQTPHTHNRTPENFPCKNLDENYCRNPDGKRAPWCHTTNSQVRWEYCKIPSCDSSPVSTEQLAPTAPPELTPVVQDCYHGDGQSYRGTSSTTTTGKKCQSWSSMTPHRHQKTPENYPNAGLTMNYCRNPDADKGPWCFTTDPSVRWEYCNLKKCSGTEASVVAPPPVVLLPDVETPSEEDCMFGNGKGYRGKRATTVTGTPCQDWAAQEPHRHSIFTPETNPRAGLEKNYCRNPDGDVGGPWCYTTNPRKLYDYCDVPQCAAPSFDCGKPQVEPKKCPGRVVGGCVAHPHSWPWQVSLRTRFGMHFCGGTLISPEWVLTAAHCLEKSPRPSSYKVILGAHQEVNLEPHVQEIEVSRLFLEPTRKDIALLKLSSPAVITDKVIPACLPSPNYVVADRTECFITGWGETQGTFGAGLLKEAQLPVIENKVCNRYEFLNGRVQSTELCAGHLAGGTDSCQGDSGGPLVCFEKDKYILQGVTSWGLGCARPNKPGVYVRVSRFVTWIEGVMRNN
human plasma kallikrein (Homo sapiens, UniProt P03952), sequence (P03952 20-638): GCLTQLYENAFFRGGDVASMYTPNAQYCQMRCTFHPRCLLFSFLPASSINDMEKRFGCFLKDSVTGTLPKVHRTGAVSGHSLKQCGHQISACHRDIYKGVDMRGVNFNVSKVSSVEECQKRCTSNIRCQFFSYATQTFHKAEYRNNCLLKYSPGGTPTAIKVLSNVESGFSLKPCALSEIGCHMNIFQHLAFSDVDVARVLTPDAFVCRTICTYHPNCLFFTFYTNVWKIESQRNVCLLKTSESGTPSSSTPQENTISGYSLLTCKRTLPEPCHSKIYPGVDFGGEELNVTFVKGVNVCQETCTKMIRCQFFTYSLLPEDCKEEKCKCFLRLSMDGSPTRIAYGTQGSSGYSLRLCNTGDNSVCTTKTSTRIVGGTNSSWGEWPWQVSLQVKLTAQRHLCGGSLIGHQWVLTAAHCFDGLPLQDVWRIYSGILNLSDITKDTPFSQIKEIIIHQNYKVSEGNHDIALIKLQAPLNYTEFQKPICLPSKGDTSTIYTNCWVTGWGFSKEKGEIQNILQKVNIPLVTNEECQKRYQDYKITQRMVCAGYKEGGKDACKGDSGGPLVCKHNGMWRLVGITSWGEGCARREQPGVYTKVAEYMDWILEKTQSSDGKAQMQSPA

- IC50 (FXIa [2]): 16.8 ± 6.7 µM
- DeltaY (efficacy of inhibition) (FXIa [2]; FXIa): 32 ± 11%
- HS (Hill slope) (FXIa [2]; FXIa): 1.9 ± 2.8
- IC50 (FXa [3]): > 577 µM
- IC50 (human plasma kallikrein [5]): > 500 µM
- IC50 (human plasmin [8]): 83.2 ± 37 µM
- DeltaY (efficacy of inhibition) (human plasmin [8]; Plasmin): 25 ± 12%
- HS (Hill slope) (human plasmin [8]; Plasmin): 1.4 ± 1.6
- HS (Hill slope) (human FXIIa [9]): 1.7 ± 0.4
- IC50 (FVIIa/tissue factor [13]): > 1000 µM
- IC50 (thrombin [15]): 235 ± 52.5 µM
- DeltaY (efficacy of inhibition) (thrombin [15]; Thrombin): 106 ± 7%
- HS (Hill slope) (thrombin [15]; Thrombin): 0.4 ± 0.1
- IC50 (FIXa [17]): > 1000 µM
- IC50 (bovine trypsin): > 1000 µM
- selectivity to FXIIa over trypsin (bovine trypsin; ratio of IC50 values): at least 4545 fold
- Kd (human FXIIa [18]): 0.98 ± 0.13 µM
- IC50 (human FXIIa [19]): ~2 µM
- efficacy of FXIIa inhibition using the macromolecule substrate FXI (human FXIIa [19]; residual FXIa activity by S-2366, pH 7.4, 37 °C): ~ 41%
- IC50 (bovine α-chymotrypsin [21]): > 1000 µM
SMILES: COC(=O)c1nc(N)n(C(=O)c2ccc(C(C)(C)C)cc2)n1 [Inhibitor 1, Methyl 5-amino-1-(4-(tert-butyl)benzoyl)-1H-1,2,4-triazole-3-carboxylate]
- selectivity index to human FXIIa over FXIa (FXIa [1]): 153 fold
- selectivity to FXIIa over FXa (FXa [4]): at least 4545 fold
- selectivity to FXIIa over plasma kallikrein (human plasma kallikrein [6]): at least 4545 fold
- selectivity index to human FXIIa over plasmin (human plasmin [7]): 756 fold
- PT (EC×1.5), concentration required to increase PT by 1.5-fold (human plasma [10]): not significantly affected
- APTT (EC×1.5), concentration required to increase APTT by 1.5-fold (human plasma [11]): ~340 µM
- APTT (EC×1.5), concentration required to increase APTT by 1.5-fold (human plasma [11]; listed as 1): ~ 340 μM
- selectivity to FXIIa over FVIIa/TF (FVIIa/tissue factor [12]): at least 4545 fold
- selectivity index to human FXIIa over thrombin (thrombin [14]): 2137 fold
- selectivity to FXIIa over FIXa (FIXa [16]): at least 4545 fold
- selectivity to FXIIa over α-chymotrypsin (bovine α-chymotrypsin [20]): at least 4545 fold

SMILES: O=C(NC[C@H]1CN(c2ccc(N3CCOCC3=O)cc2)C(=O)O1)c1ccc(Cl)s1 [Rivaroxaban]
- PT (EC×1.5) (human plasma [22]): ~0.08 µM
- APTT (EC×1.5) (human plasma [23]): ~0.06 µM

- decrease in the inhibition potency (human FXIIa [9]): ~ 2.2 fold
- DeltaY (efficacy of inhibition) (human FXIIa [9]): 92.2 ± 3.1%
- HS (Hill slope) (human FXIIa [9]): 1.09 ± 0.14
SMILES: COC(=O)c1nc(N)n(C(=O)c2ccccc2)n1 [Inhibitor 2, Methyl 5-amino-1-benzoyl-1H-1,2,4-triazole-3-carboxylate]

- decrease in the inhibition potency (human FXIIa [9]): 77.5 fold
- DeltaY (efficacy of inhibition) (human FXIIa [9]): 82.1 ± 8.1%
- HS (Hill slope) (human FXIIa [9]): 1.37 ± 0.69
SMILES: CC(C)(C)c1ccc(C(=O)n2ncnc2N)cc1 [Inhibitor 3, (5-amino-1H-1,2,4-triazol-1-yl)(4-(tert-butyl)phenyl)methanone]
